Here are results for 8 molecules from ChEMBL document CHEMBL1126688, “Interphenylene 7-oxabicyclo[2.2.1]heptane oxazoles. Highly potent, selective, and long-acting thromboxane A2 receptor antagonists” (J Med Chem, 1993).

The term logP denotes the decadic logarithm of the partition coefficient of the neutral form, usually between octanol and water. Higher therefore signals a more lipophilic compound. What is called Kd is the concentration at which binding is half-saturated. A lower Kd goes with tighter binding.

Data set [1] has as its system Mus musculus. Nature of the data set: In vivo duration of action required to prevent death in mice, after i.v. administration of U-46619 (2 mg/kg) at 0.2 mg/kg p.o. The conditions noted are these: po.
A short description of data set [2]: Partition coefficient (logP). Format: physicochemical. The conditions noted are these: octanol/water. The method, boiled down: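 log P came from reversed-phase TLC Rm values on C18 plates. Eluent was acetone in 0.5 M aqueous KBr, buffered with 0.25 N triethylammonium phosphate to pH 7.3. Values were converted with a calibration curve built from shake-flask partition coefficients (pH 7.0) of seven oxabicycloheptane compounds spanning a range of lipophilicities.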

A further data set deals with T1, Thromboxane A2 receptor (Homo sapiens, UniProt P21731).
T1 sequence (P21731 whole entry): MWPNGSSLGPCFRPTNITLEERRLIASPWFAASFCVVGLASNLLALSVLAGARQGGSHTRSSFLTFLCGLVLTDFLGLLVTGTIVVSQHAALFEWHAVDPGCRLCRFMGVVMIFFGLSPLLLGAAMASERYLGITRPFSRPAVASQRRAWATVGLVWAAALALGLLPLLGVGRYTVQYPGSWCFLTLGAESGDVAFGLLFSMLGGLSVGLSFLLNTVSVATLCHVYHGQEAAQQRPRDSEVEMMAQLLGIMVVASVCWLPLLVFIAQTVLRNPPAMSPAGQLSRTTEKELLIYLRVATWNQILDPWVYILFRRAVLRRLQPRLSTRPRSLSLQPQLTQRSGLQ
Nature of the data set: Inhibitory binding activity against TXA2 receptor in human platelet membrane, using [3H]-SQ 29548 as the radioligand. An outline of the steps: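 Competition binding of [3H]-SQ 29,548 to TxA2 receptors in human platelet membranes, measured as inhibition of specific binding. Kd (inhibition constant) was calculated from each compound's I50 value. A slope factor is also reported.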

In data set [3] the test system is Mus musculus. Kind of data set: In vivo duration of action required to prevent death in mice, after iv administration of U-46619 (2 mg/kg) at 10 mg/kg po administration of compound.
The species entered for data set [4] is Homo sapiens. Kind of data set: Inhibitory activity against platelet aggregation, induced by U-46619 in human platelet rich plasma. The data set is classed as functional. The method, boiled down: (§1)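 Human platelet-rich plasma. Aggregation was induced by exogenous arachidonic acid or by the TxA2 mimetic U-46,619, each at a single fixed agonist level. I50 was taken as the antagonist concentration giving 50% inhibition of aggregation.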

For data set [5], the species on record is Homo sapiens. Nature of the data set: Inhibitory activity against platelet aggregation, induced by arachidonic acid in human platelet rich plasma. The data set is classed as functional. The method, boiled down: as §1

For `CCCCCCCNC(=O)c1coc(C2C3CCC(O3)C2Cc2ccccc2CCC(=O)O)n1` (stereo not drawn), the T50 stood at 9.5 h in the data set on Mus musculus [1] and 27.4 h in the data set on Mus musculus [3]. Moreover, the logP in data set [2] came to 2.88. Also, the dissociation constant (Kd) at Thromboxane A2 receptor was found to be 0.2 nM.
Consider `CCCCCNC(=O)c1coc(C2C3CCC(O3)C2Cc2ccccc2CCC(=O)O)n1` (stereo not drawn) [BMS-180291], for which, in the data set listed under Homo sapiens [4] (read-out: I50), the IC50 was determined as 21 nM. Besides, the T50 in the data set with Mus musculus [1] amounted to 14.4 h; in the data set with Mus musculus [3], 29.4 h. In addition, the log partition coefficient (logP) in data set [2] was 1.61. This molecule displayed a Kd at Thromboxane A2 receptor of 4 nM.
In the case of `O=C(O)CCc1ccccc1CC1C2CCC(O2)C1c1nc(C(=O)NCCCCC2CCCCC2)co1` (stereo not drawn), the results for the T50 with Mus musculus [1] and with Mus musculus [3] were 22.5 h and 49.6 h, respectively. This molecule registered a logP in data set [2] of 3.93.
On to `C#CCCCCCNC(=O)c1coc(C2C3CCC(O3)C2Cc2ccccc2CCC(=O)O)n1` (stereo not drawn), for which the figures for the IC50 in the data set filed under Homo sapiens [4] (read-out: I 50) and in the data set filed under Homo sapiens [5] (read-out: I 50) were 31 nM and 14 nM, respectively. Besides, in the data set with Mus musculus [1], the T50 is 11.1 h. The logP in data set [2] turned out to be 0.87. At Thromboxane A2 receptor, this molecule registered a dissociation constant (Kd) of 4.7 nM.
In the case of `O=C(O)CCc1ccccc1CC1C2CCC(O2)C1c1nc(C(=O)NCCc2ccc(Cl)cc2)co1` (stereo not drawn), the IC50 in the data set listed under Homo sapiens [4] (read-out: I50) came out at 14 nM; in the data set listed under Homo sapiens [5] (read-out: I50), 4 nM. Further, the T50 in the data set with Mus musculus [1] came out at 22.7 h; in the data set on Mus musculus [3], 38.7 h. For the same molecule, the logP in data set [2] was 1.55. At Thromboxane A2 receptor, this molecule yielded a Kd of 1.3 nM.
Consider `O=C(O)CCc1ccccc1CC1C2CCC(O2)C1c1nc(C(=O)NCCc2ccccc2)co1` (stereo not drawn), for which the IC50 worked out at 30 nM in the data set filed under Homo sapiens [4] (read-out: I50) and 9 nM in the data set filed under Homo sapiens [5] (read-out: I50). This molecule came in with a T50 in the data set with Mus musculus [1] of 4 h. Also, in data set [2], the logP worked out at 0.98. The same molecule gave a Kd on Thromboxane A2 receptor of 0.7 nM.
On to `O=C(O)CCc1ccccc1CC1C2CCC(O2)C1c1nc(C(=O)NCCCCc2ccccc2)co1` (stereo not drawn), for which the IC50 was found to be 13 nM in the data set listed under Homo sapiens [4] (read-out: I50) and 4 nM in the data set listed under Homo sapiens [5] (read-out: I50). The molecule further returned a T50 in the data set with Mus musculus [1] of 20 h. The logP in data set [2] amounted to 1.8. For the same molecule, the dissociation constant Kd at Thromboxane A2 receptor was found to be 0.3 nM.
The matching figures for `CC(C)(C)CCNC(=O)c1coc(C2C3CCC(O3)C2Cc2ccccc2CCC(=O)O)n1` (stereo not drawn): 28 nM, 8 nM, 13.5 h, 1.23 and 2.9 nM.
